Measured values published in ChEMBL document CHEMBL1141446, “Uncovering biosynthetic potential of plant-associated fungi: effect of culture conditions on metabolite production by Paraphaeosphaeria quadriseptata and Chaetomium chiversii” (J Nat Prod, 2007).
The source made the active and inactive calls. The calls are words filed in the database; no cut-off is given here.

Columns and labels:
Mus musculus = species on record: Mus musculus; test: Induction of heat shock in mouse 3T3-Y9/B12 reporter cells at 5 uM by heat shock induction assay; format: functional
MCF7 = test: Antiproliferative activity against human MCF7 cells by MTT assay; format: functional, cell-based
Summary of the method: (§1)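 Cells were exposed for 72 h to serial dilutions of test compound in RPMI 1640 supplemented with 10% fetal bovine serum. Viability was read by MTT assay, and IC50 was taken as the concentration giving 50% inhibition of proliferation/survival. A positive control was run alongside.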

NCI-H460 = test: Antiproliferative activity against human NCI-H460 cells by MTT assay; format: functional, cell-based; summary of the method: as §1
SF-268 = test: Antiproliferative activity against human SF268 cells by MTT assay; format: functional, cell-based; summary of the method: as §1

Row | IC50 (MCF7) | IC50 (NCI-H460) | SMILES | Activity (Mus musculus) | IC50 (SF-268)
1 | 150 nM | 300 nM | C[C@@H]1C[C@H]2O[C@@H]2C[C@H](O)/C=C/C(=O)Cc2cc(O)cc(O)c2C(=O)O1 | Active | 550 nM
2 | – | – | C[C@@H]1C[C@H]2O[C@@H]2/C=C\C=C\C(=O)Cc2c(Cl)c(O)cc(O)c2C(=O)O1 | Active | –
3 | – | 10 nM | COc1cccc2c1C(=O)c1c(O)c3c(c(O)c1C2=O)C[C@@](O)(C(=O)CO)C[C@@H]3O[C@H]1C[C@H](N)[C@H](O)[C@H](C)O1 [DOXORUBICIN] | – | –
4 | 400 nM | 500 nM | C[C@@H]1C[C@H]2O[C@@H]2CC/C=C/C(=O)Cc2cc(O)cc(O)c2C(=O)O1 [MONOCILLIN III] | Active | 300 nM
5 | 600 nM | 350 nM | C[C@@H]1C[C@H]2O[C@@H]2/C=C\C=C\C(=O)Cc2cc(O)cc(O)c2C(=O)O1 [MONOCILLIN I] | Active | 720 nM
